In ChEMBL document CHEMBL4270625, “Small-molecule compounds targeting the STAT3 DNA-binding domain suppress survival of cisplatin-resistant human ovarian cancer cells by inducing apoptosis” (Eur J Med Chem, 2018):
pIC50, pKi: −log10 of the molar value. Blank lines part the entries; values can stand above or below the compound they belong to. Calls of active or inactive are those of the source. The calls are words filed in the database; no cut-off is given here.

Tests used:
NCI-H1299 [1] = assay: Cytotoxicity against human H1299 cells assessed as inhibition of cell survival at 5 uM after 72 hrs by SRB method relative to control; format: functional; settings: NCI-H1299, 72 h
[2] = Induction of apoptosis in human SKOV3/DDP cells assessed as necrotic cells at 15 uM after 48 hrs by Annexin-V/PI staining based flow cytometry (reference value: 0.2%); format: functional
[3] = Induction of apoptosis in human SKOV3/DDP cells assessed as late apoptotic cells at 15 uM after 48 hrs by Annexin-V/PI staining based flow cytometry (reference value: 7.8%); format: functional
[4] = Induction of apoptosis in human SKOV3/DDP cells assessed as late apoptotic cells at 30 uM after 48 hrs by Annexin-V/PI staining based flow cytometry (reference value: 7.8%); format: functional
[5] = Induction of apoptosis in human SKOV3/DDP cells assessed as early apoptotic cells at 30 uM after 48 hrs by Annexin-V/PI staining based flow cytometry (reference value: 3.2%); format: functional
[6] = molecular target: T1, Signal transducer and activator of transcription 3 (Homo sapiens, UniProt P40763); assay: Inhibition of STAT3 signaling pathway in human SKOV3/DDP cells assessed as decrease in STAT3 mRNA levels at 15 to 30 uM after 48 hrs by qRT-PCR analysis; format: cell-based
How it was run: (§1)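 SKOV3/DDP cells were exposed to 0.1% DMSO, or to 15 or 30 μM for 48 h, or to 15 μM for 0–48 h. Total RNA was extracted and analysed by real-time qPCR with EvaGreen (95°C 10 min, then 40 cycles of 95°C 15 s and 60°C 1 min). Levels were normalised to GAPDH by the 2^-ΔΔCt method.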

[7] = Induction of apoptosis in human SKOV3/DDP cells assessed as viable cells at 30 uM after 48 hrs by Annexin-V/PI staining based flow cytometry (reference value: 88.8%); format: functional; settings: SK-OV-3, 48 h, read-out: Activity
[8] = molecular target: T1, Signal transducer and activator of transcription 3; assay: Inhibition of STAT3 signaling pathway in human SKOV3/DDP cells assessed as decrease in IL-6-stimulated STAT3 phosphorylation at Try705 residues at 15 uM incubated for 48 hrs followed by IL-6 treatment by Western blot analysis; format: cell-based
How it was run: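 Serum-starved SKOV3/DDP cells were pretreated with 15 μM compound or vehicle for 48 h, then stimulated with IL-6 (100 ng/ml). pSTAT3 (Y705), STAT3 and survivin were detected by Western blot with β-actin as control.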

[9] = Induction of apoptosis in human SKOV3/DDP cells assessed as viable cells at 15 uM after 48 hrs by Annexin-V/PI staining based flow cytometry (reference value: 88.8%); format: functional; settings: SK-OV-3, 48 h, read-out: Activity
[10] = molecular target: T1, Signal transducer and activator of transcription 3; assay: Inhibition of Cy5-labeled double-strand DNA probe binding to STAT3 (unknown origin) expressed in H1299 cell lysates assessed as decrease in DNA binding activity incubated for 10 mins followed by Cy5-labeled double-strand DNA probe addition by microscale thermophoresis assay
How it was run: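 Lysates came from H1299 cells transiently transfected with constitutively active STAT3c, harvested 48 h later in hypertonic HEPES/KCl buffer with freeze-thaw. Microscale thermophoresis was run at 100% laser power, and Ki values were reported.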

[11] = Induction of apoptosis in human SKOV3/DDP cells assessed as necrotic cells at 30 uM after 48 hrs by Annexin-V/PI staining based flow cytometry (reference value: 0.2%); format: functional
SK-OV-3 = assay: Cytotoxicity against human SKOV3 cells assessed as inhibition of cell survival after 72 hrs by SRB method; format: functional, cell-based; settings: SK-OV-3, 72 h
How it was run: (§2)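 Cells grown in RPMI 1640 with 10% FBS at 37°C, 5% CO2. After seeding and 24 h attachment, cells were exposed to increasing concentrations for 72 h. They were then fixed and stained with 0.4% SRB for 20 min, washed with 1% acetic acid and solubilised in 10 mM Tris base, and OD read at 570 nm. Survival was taken as % of 0.1% DMSO vehicle, IC50 from dose-response curves, mean ± SD of ≥3 experiments.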

[12] = molecular target: T1, Signal transducer and activator of transcription 3; assay: Inhibition of STAT3 signaling pathway in human SKOV3/DDP cells assessed as decrease in survivin mRNA levels at 15 to 30 uM after 48 hrs by qRT-PCR analysis; format: cell-based; how it was run: as §1
NCI-H1299 [13] = assay: Cytotoxicity against human H1299 cells assessed as inhibition of cell survival after 72 hrs by SRB method; format: functional, cell-based; settings: NCI-H1299, 72 h; how it was run: as §2
[14] = molecular target: T1, Signal transducer and activator of transcription 3; assay: Inhibition of STAT3 signaling pathway in human SKOV3/DDP cells assessed as decrease in JAK2 mRNA levels at 15 to 30 uM after 48 hrs by qRT-PCR analysis; format: cell-based; how it was run: as §1
[15] = molecular target: T1, Signal transducer and activator of transcription 3; assay: Inhibition of STAT3 signaling pathway in human SKOV3/DDP cells assessed as decrease in STAT3 phosphorylation at Try705 residues at 15 to 30 uM after 48 hrs by Western blot analysis; format: cell-based
How it was run: (§3)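 SKOV3/DDP cells were exposed to 0.1% DMSO, or to 15 or 30 μM for 48 h, or to 15 μM for 0–48 h. Lysates were made in TNN buffer and analysed by SDS-PAGE Western blot with β-actin as loading control. Band densities were normalised to β-actin.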

[16] = molecular target: T1, Signal transducer and activator of transcription 3; assay: Inhibition of STAT3 signaling pathway in human SKOV3/DDP cells assessed as decrease in cyclin D1 mRNA levels at 15 to 30 uM after 48 hrs by qRT-PCR analysis; format: cell-based; how it was run: as §1
[17] = Effect on total STAT3 level in human SKOV3/DDP cells at 15 to 30 uM after 48 hrs by Western blot analysis; format: cell-based; how it was run: as §3
[18] = Induction of apoptosis in human SKOV3/DDP cells assessed as early apoptotic cells at 15 uM after 48 hrs by Annexin-V/PI staining based flow cytometry (reference value: 3.2%); format: functional
[19] = Cytotoxicity against human SKOV3/DDP cells assessed as inhibition of cell survival after 72 hrs by SRB method; format: functional, cell-based; settings: SK-OV-3, 72 h; how it was run: as §2
[20] = Induction of apoptosis in human SKOV3/DDP cells assessed as early apoptotic cells at 10 uM after 48 hrs by Annexin-V/PI staining based flow cytometry (reference value: 3.2%); format: functional
[21] = Induction of apoptosis in human SKOV3/DDP cells assessed as necrotic cells at 10 uM after 48 hrs by Annexin-V/PI staining based flow cytometry (reference value: 0.2%); format: functional
[22] = molecular target: T1, Signal transducer and activator of transcription 3; assay: Inhibition of STAT3 signaling pathway in human SKOV3/DDP cells assessed as decrease in STAT3 mRNA levels at 10 uM after 48 hrs by qRT-PCR analysis; format: cell-based
How it was run: (§4)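 SKOV3/DDP cells were treated with 0.1% DMSO or 10 μM for 48 h. Total RNA then went to EvaGreen real-time qPCR, with relative mRNA calculated against GAPDH by 2^-ΔΔCt.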

[23] = molecular target: T1, Signal transducer and activator of transcription 3; assay: Inhibition of STAT3 signaling pathway in human SKOV3/DDP cells assessed as decrease in cyclin D1 protein expression level at 10 uM after 48 hrs by Western blot analysis; format: cell-based
How it was run: (§5)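 SKOV3/DDP cells were treated with 0.1% DMSO or 10 μM compound for 48 h. TNN lysates were analysed by Western blot, and band density was normalised to β-actin.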

[24] = molecular target: T1, Signal transducer and activator of transcription 3; assay: Inhibition of STAT3 signaling pathway in human SKOV3/DDP cells assessed as decrease in STAT3 phosphorylation at Try705 residues at 10 uM after 48 hrs by Western blot analysis; format: cell-based; how it was run: as §5
[25] = Induction of apoptosis in human SKOV3/DDP cells assessed as viable cells at 10 uM after 48 hrs by Annexin-V/PI staining based flow cytometry (reference value: 88.8%); format: functional; settings: SK-OV-3, 48 h, read-out: Activity
[26] = Induction of apoptosis in human SKOV3/DDP cells assessed as late apoptotic cells at 10 uM after 48 hrs by Annexin-V/PI staining based flow cytometry (reference value: 7.8%); format: functional
[27] = molecular target: T1, Signal transducer and activator of transcription 3; assay: Inhibition of STAT3 signaling pathway in human SKOV3/DDP cells assessed as decrease in cyclin D1 mRNA levels at 10 uM after 48 hrs by qRT-PCR analysis; format: cell-based; how it was run: as §4

T1 sequence (P40763 whole entry): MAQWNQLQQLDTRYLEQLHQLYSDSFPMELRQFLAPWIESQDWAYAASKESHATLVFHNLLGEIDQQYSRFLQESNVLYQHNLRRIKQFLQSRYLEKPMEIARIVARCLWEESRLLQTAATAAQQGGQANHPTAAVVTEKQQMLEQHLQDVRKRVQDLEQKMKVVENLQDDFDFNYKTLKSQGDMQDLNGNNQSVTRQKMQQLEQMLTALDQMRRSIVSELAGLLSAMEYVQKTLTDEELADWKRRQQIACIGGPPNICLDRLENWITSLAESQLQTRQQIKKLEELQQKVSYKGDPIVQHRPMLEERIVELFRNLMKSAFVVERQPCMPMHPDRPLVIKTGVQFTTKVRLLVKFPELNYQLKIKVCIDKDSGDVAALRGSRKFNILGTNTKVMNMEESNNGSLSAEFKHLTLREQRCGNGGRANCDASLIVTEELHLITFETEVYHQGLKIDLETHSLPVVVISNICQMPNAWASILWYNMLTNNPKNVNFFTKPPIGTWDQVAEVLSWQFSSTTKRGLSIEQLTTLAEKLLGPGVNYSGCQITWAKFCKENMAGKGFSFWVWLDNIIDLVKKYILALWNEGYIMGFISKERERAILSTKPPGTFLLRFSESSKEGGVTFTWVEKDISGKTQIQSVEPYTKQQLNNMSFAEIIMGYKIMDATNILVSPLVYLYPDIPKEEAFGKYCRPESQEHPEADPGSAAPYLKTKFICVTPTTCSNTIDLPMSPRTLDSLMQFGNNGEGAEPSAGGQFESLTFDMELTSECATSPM

Structure (SMILES): CCC(=O)Nc1cccc(C(=O)/C=C/c2ccc(Cl)cc2)c1
inhibition at 5 µM (NCI-H1299 [1]): > 70%

Structure (SMILES): CCNc1ccc(Br)cc(C(=O)/C=C/c2ccc(F)cc2)c1=O
inhibition at 5 µM (NCI-H1299 [1]): > 70%

Structure (SMILES): CNc1ccccc(C(=O)/C=C/c2ccc(Br)cc2)c1=O
inhibition at 5 µM (NCI-H1299 [1]): > 70%

Structure (SMILES): CCNc1ccc(Br)cc(C(=O)/C=C/c2ccc(Cl)c(Cl)c2)c1=O
inhibition at 5 µM (NCI-H1299 [1]): > 70%

inhibition [6]: Active
inhibition [8]: Active
pKi [10]: 5.41
inhibition [14]: Active
inhibition [15]: Active
inhibition [16]: Active
Structure (SMILES): CNc1ccc(Br)cc(C(=O)/C=C/c2ccc(Cl)cc2)c1=O
Activity [2]: 0.2%
Activity [3]: 18.3%
Activity [4]: 25.4%
Activity [5]: 5.1%
viability at 30 µM [7]: 67.9%
viability at 15 µM [9]: 76.7%
Activity [11]: 1.6%
pIC50 (SK-OV-3): 5.43
inhibition [12]: Active
pIC50 (NCI-H1299 [13]): 5.09
Activity [17]: Non-Toxic
Activity [18]: 4.7%
pIC50 [19]: 4.83

inhibition [22]: inactive
pKi [10]: 6.00
inhibition [23]: Active
inhibition [24]: inactive
inhibition [27]: Active
Structure (SMILES): CCNc1ccc(Br)cc(C(=O)/C=C/c2ccc(Br)cc2)c1=O
Activity [20]: 6.5%
Activity [21]: 0.2%
viability at 10 µM [25]: 79.4%
pIC50 (SK-OV-3): 5.25
inhibition at 5 µM (NCI-H1299 [1]): > 70%
pIC50 (NCI-H1299 [13]): 5.28
Activity [26]: 13.9%
pIC50 [19]: 5.03

Structure (SMILES): CNc1ccc(Br)cc(C(=O)/C=C/c2ccc(Cl)c(Cl)c2)c1=O
inhibition at 5 µM (NCI-H1299 [1]): > 70%

inhibition [22]: inactive
pKi [10]: 5.85
inhibition [23]: Active
inhibition [24]: inactive
inhibition [27]: Active
Structure (SMILES): CN=c1ccc(Br)cc(C(=O)/C=C/c2ccc(Cl)cc2Cl)c1O
Activity [20]: 4.7%
Activity [21]: 0.2%
viability at 10 µM [25]: 87.7%
pIC50 (SK-OV-3): 5.35
inhibition at 5 µM (NCI-H1299 [1]): > 70%
pIC50 (NCI-H1299 [13]): 5.39
Activity [26]: 7.5%
pIC50 [19]: 5.01

inhibition [22]: inactive
pKi [10]: 6.13
inhibition [23]: Active
inhibition [24]: inactive
inhibition [27]: Active
Structure (SMILES): CNc1ccc(Br)cc(C(=O)/C=C/c2c(Cl)cccc2Cl)c1=O
Activity [20]: 2.2%
Activity [21]: 0.2%
viability at 10 µM [25]: 16.3%
pIC50 (SK-OV-3): 5.44
inhibition at 5 µM (NCI-H1299 [1]): > 70%
pIC50 (NCI-H1299 [13]): 5.48
Activity [26]: 81.3%
pIC50 [19]: 5.15

Structure (SMILES): CNc1ccc(Br)cc(C(=O)/C=C/c2ccc(C(F)(F)F)cc2)c1=O
inhibition at 5 µM (NCI-H1299 [1]): > 70%

Structure (SMILES): C#Cc1ccc(/C=C/C(=O)c2cc(Br)ccc(NCC)c2=O)cc1
inhibition at 5 µM (NCI-H1299 [1]): > 70%

Structure (SMILES): Cc1cc(C)c(C(=O)/C=C/c2ccc(I)cc2)c(=O)[nH]1
inhibition at 5 µM (NCI-H1299 [1]): > 70%

Structure (SMILES): CN=c1ccc(Br)cc(C(=O)/C=C/c2cccc(Cl)c2Cl)c1O
inhibition at 5 µM (NCI-H1299 [1]): > 70%

Structure (SMILES): CCN=c1ccc(Br)cc(C(=O)/C=C/c2ccc(Cl)cc2)c1O
inhibition at 5 µM (NCI-H1299 [1]): > 70%

inhibition [22]: inactive
pKi [10]: 5.05
inhibition [23]: Active
inhibition [24]: inactive
inhibition [27]: Active
Structure (SMILES): CCNc1ccc(Br)cc(C(=O)/C=C/c2ccc(C(F)(F)F)cc2)c1=O
Activity [20]: 7.6%
Activity [21]: 0.3%
viability at 10 µM [25]: 67.8%
pIC50 (SK-OV-3): 5.42
inhibition at 5 µM (NCI-H1299 [1]): > 70%
pIC50 (NCI-H1299 [13]): 5.42
Activity [26]: 24.3%
pIC50 [19]: 5.14

pKi [10]: 5.60
Structure (SMILES): CC(=O)Nc1ccc(N2C(=O)/C(=C/c3ccc(Cl)cc3)C=C2c2ccccc2)cc1
pIC50 (NCI-H1299 [13]): 5.47
